Non-standard residues stand in square brackets, D forms with d. Residues, ends and D or L forms follow the SMILES beside them.
Assays:
Ad = molecular target: T1, Ad (Mus musculus, UniProt P01921+P04228); test: Competition for antigen presentation of OVA 323-339 to hybridoma DO11.10; format: cell-based
T1 sequence (P01921 28-265): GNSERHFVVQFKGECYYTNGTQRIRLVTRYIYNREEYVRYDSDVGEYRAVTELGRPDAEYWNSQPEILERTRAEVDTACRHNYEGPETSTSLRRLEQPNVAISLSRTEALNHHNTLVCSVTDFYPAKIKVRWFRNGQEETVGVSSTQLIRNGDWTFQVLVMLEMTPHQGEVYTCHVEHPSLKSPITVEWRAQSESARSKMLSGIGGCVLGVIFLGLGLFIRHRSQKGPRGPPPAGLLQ
T1 sequence (P04228 24-256): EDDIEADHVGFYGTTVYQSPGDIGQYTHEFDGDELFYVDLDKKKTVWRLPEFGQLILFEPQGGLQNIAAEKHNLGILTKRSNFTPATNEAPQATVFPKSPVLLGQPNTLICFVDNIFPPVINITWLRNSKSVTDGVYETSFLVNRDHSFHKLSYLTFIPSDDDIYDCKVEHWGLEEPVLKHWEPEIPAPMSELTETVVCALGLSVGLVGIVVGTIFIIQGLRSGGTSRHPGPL
Summary of the method: (§1)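 LK cells (2.5 × 10^4/well) served as APC. They were preincubated 24 h with antigenic peptide plus competitor peptide in RPMI 1640 with 10% FCS, then irradiated (2,000 rad) and washed. Hybridoma cells (5 × 10^4/well) were added for 24 h. Supernatant was transferred to 10^4 CTLL cells, and IL-2 was read as thymidine uptake over the last 4 h of the 24-h CTLL culture.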

NOD mice [1] = test: Mortality and symptoms during chronic treatment, second experiment; format: in vivo, mouse (NOD)
Summary of the method: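 Female NOD mice received 500 nmol test peptide in HBSS, i.p. and s.c., from 3 wk of age for 20 wk. Thereafter peptide was co-injected with ketotifen 3 mg/kg […] (13 mice). Controls were ketotifen only (15) and HBSS only (15).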

NOD mice [2] = test: Mortality and hypersensitivity during chronic treatment, first experiment; format: in vivo, mouse (NOD); conditions: after 10-18 wk of treatment; 500 nmol chronic
Summary of the method: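 Female NOD mice from 3 wk of age got 500 nmol test peptide in HBSS, i.p. and s.c. at multiple sites. Schedule: five times/week for 3 wk, five times/week for a further 3 wk, then twice weekly to 22-23 wk. Groups: 18 test-peptide, 12 nonblocking-peptide and 18 HBSS-only mice.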

[3] = Peptide-specific antibodies in mice of the Fig. 3 B experiment; format: in vivo, mouse (NOD); conditions: data not shown
Summary of the method: (§2)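 ELISA on sera of individual chronically peptide-treated NOD mice at several time points. Wells were coated with 250 ng peptide in PBS at 4°C overnight and blocked with 2% BSA, 37°C, 30 min. Diluted sera ran 1 h at 37°C, then phosphatase-conjugated anti-mouse Ig, IgG or IgM (1:500) 2 h at 37°C. p-Nitrophenyl phosphate (1 mg/ml) ran 45 min, read at OD 405. Uncoated-well background was subtracted from duplicate means.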

[4] = Peptide-specific antibodies by ELISA in sera of chronically treated mice; format: in vivo, mouse (NOD); conditions: for peptide-specific IgG antibodies / peptide-specific IgM antibodies: ELISA, sera of chronically treated mice
Summary of the method: as §2

[5] = tested on: Ag7-restricted T cell response; conditions: cited from earlier work
Ek = test: Competition for antigen presentation of HEL 1-18 to hybridoma 2G7.1; format: cell-based, mouse; conditions: APC LK cells, 2 μM HEL 1-18, competitor up to 100 μM
Summary of the method: as §1

Ag7 = test: Screening: binding to Ag7; format: cell-based, mouse (NOD); conditions: screening of peptide panel
[6] = tested on: NOD mice, spontaneous autoimmune diabetes; test: Prevention of spontaneous diabetes in female NOD mice, first experiment; format: in vivo, mouse (NOD)
Summary of the method: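 Female NOD mice from an SPF in-house colony were dosed from 3 wk of age with 500 nmol peptide in HBSS, i.p. and s.c. at multiple sites. The schedule was five times weekly for 3 wk, five times weekly for 3 wk more, then twice weekly to 22-23 wk. Arms: test peptide (18 mice), nonbinding control peptide (12), HBSS (18). Monitoring began at 10 wk; blood glucose ≥200 mg/dl counted as diabetic.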

[7] = tested on: NOD class II MHC molecule Ag7; test: Competition for antigen presentation of HEL 8-29 to T cell hybridoma 2D12.1; format: cell-based, mouse (NOD); conditions: APC NOD splenocytes, 80 nM HEL 8-29, competitor up to 100 μM
Summary of the method: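 NOD splenocytes (2.5 × 10^5/well) served as APC. They were held 24 h with antigenic peptide and competitor in RPMI 1640 + 10% FCS, then irradiated at 2,000 rad and washed before 5 × 10^4 hybridoma cells were added. After 24 h, supernatant went onto 10^4 CTLL cells. IL-2 was measured by thymidine incorporation during the final 4 h of the 24-h CTLL culture.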

Ed = test: Competition for antigen presentation of HEL 105-120 to hybridoma 1H11.3; format: cell-based, mouse; conditions: APC LK cells, 500 nM HEL 105-120, competitor up to 100 μM
Summary of the method: as §1

Compound: CC(C)[C@H](NC(=O)[C@@H](NC(=O)[C@H](Cc1ccc(O)cc1)NC(=O)[C@@H](NC(=O)[C@H](N)Cc1ccc(O)cc1)[C@@H](C)O)[C@@H](C)O)C(=O)N[C@@H](Cc1c[nH]cn1)C(=O)N[C@@H](C)C(=O)N[C@@H](C)C(=O)N[C@@H](Cc1c[nH]cn1)C(=O)N[C@@H](C)C(=O)N[C@@H](Cc1ccc(O)cc1)C(=O)N[C@H](C(=O)N[C@@H](Cc1ccc(O)cc1)C(=O)N[C@@H](C(=O)O)[C@H](C)O)[C@@H](C)O [P1, yTYTVHAAHAYTYt] (H-[dY]TYTVHAAHAYTY[dT]-OH)
- IC50 (Ad): ~20 µM
- mortality (NOD mice [1]; P1 mixed with ketotifen (3 mg/kg) after 20 wk of treatment): no mortality occurred
- symptoms after adding ketotifen (NOD mice [1]; P1 mixed with ketotifen (3 mg/kg) after first signs of postinjection fatigue (20 wk of treatment)): symptomless
- mortality (died/total) (NOD mice [2]): 6/18
- animals producing antibodies against the peptide [3]: 3 of 13 animals
- peptide-specific IgG antibodies [4]: IgG
- peptide-specific IgM antibodies [4]: no IgM
- fraction of mice antibody negative ([4]; after 13 wk of treatment): Approximately half

Compound: sheep insuline: sheep insulin used as antigen in NOD mice
- Ag7-restricted T cell response of NOD mice [5]: strong

Compound: KMKMVHAAHAKMKM [P2]
- effect on antigen presentation by Ek (Ek): inhibited antigen presentation
- effect on antigen presentation by Ad (Ad; APC LK cells, 1 μM OVA 323-339, hybridoma DO11.10, competitor up to 100 μM): inhibited antigen presentation
- mortality (died/total) (NOD mice [2]): 1/12
- binding to Ag7 (Ag7): fails to bind
- peptide-specific IgG antibodies [4]: no IgG
- peptide-specific IgM antibodies [4]: exclusively of IgM isotype
- fraction of mice nonresponders ([4]; chronic treatment): Approximately half
- plateau level of diabetic animals ([6]; by 22 wk of age, control groups (P2, 12 mice, or solvent)): 60%
- effect on spontaneous diabetes (summary) ([6]; chronic administration from 3 wk of age on, female NOD mice): no effect on the disease
- effect on antigen presentation by Ag7 [7]: not that by As7
- effect on antigen presentation by Ed (Ed): not that by As7 and Ea

— PMC2191014 (The Journal of Experimental Medicine, 1993)
